From ChEMBL document CHEMBL1142888, “Synthesis, antimicrobial, and anti-inflammatory activities of novel 2-(1-adamantyl)-5-substituted-1,3,4-oxadiazoles and 2-(1-adamantylamino)-5-substituted-1,3,4-thiadiazoles” (2007)
Values after ≈ are worked out from the molar mass of the structure shown.

What was measured:
Format in all cases: functional
Staphylococcus aureus [1] = test: Antimicrobial activity against Staphylococcus aureus IFO 3060 at 200 ug/disc after 24 hrs; details: IFO 3060, 24 h, read-out: IZ
Bacillus subtilis [2] = test: Antimicrobial activity against Bacillus subtilis IFO 3007 at 200 ug/disc after 24 hrs; details: IFO 3007, 24 h, read-out: IZ
Escherichia coli [3] = test: Antimicrobial activity against Escherichia coli IFO 3301 at 200 ug/disc after 24 hrs; details: IFO 3301, 24 h, read-out: IZ
Pseudomonas aeruginosa = test: Antimicrobial activity against Pseudomonas aeruginosa IFO 3448 at 200 ug/disc; details: read-out: IZ
Candida albicans [4] = test: Antimicrobial activity against Candida albicans IFO 0583 at 200 ug/disc after 48 hrs; details: IFO 0583, 48 h, read-out: IZ
Rattus norvegicus [5] = test: Antiinflammatory effect on carrageenan-induced paw oedema Sprague-Dawley rat assessed as reduction of paw oedema at 20 mg/kg, ip; set-up: scale not given: the % may be the effect or the level left; details: route intraperitoneal
Summary of the method: (§1)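 Rats in groups of five, acclimatised two days, given compound (20, 40, 60 mg/kg) or indomethacin (10 mg/kg) i.p. as suspension in 1 ml 0.5% aqueous carboxymethyl cellulose 1 h before 0.1 ml 1% carrageenin in saline into right hind plantar tissue; left paw got saline. Paw volume by water plethysmometer at 4 h; % protection vs vehicle control; mean ± S.E.M., Student's t test.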

Rattus norvegicus [6] = test: Antiinflammatory effect on carrageenan-induced paw oedema Sprague-Dawley rat assessed as reduction of paw oedema at 40 mg/kg, ip; set-up: scale not given: the % may be the effect or the level left; details: route intraperitoneal; summary of the method: as §1
Bacillus subtilis [7] = test: Antimicrobial activity against Bacillus subtilis IFO 3007 after 24 hrs; details: IFO 3007, 24 h
Escherichia coli [8] = test: Antimicrobial activity against Escherichia coli IFO 3301 after 24 hrs; details: IFO 3301, 24 h
Rattus norvegicus [9] = test: Antiinflammatory effect on carrageenan-induced paw oedema Sprague-Dawley rat assessed as reduction of paw oedema at 60 mg/kg, ip; set-up: scale not given: the % may be the effect or the level left; details: route intraperitoneal; summary of the method: as §1
Candida albicans [10] = test: Antimicrobial activity against Candida albicans IFO 0583 after 48 hrs; details: IFO 0583, 48 h
Staphylococcus aureus [11] = test: Antimicrobial activity against Staphylococcus aureus IFO 3060 after 24 hrs; details: IFO 3060, 24 h
Rattus norvegicus [12] = test: Antiinflammatory effect on carrageenan-induced paw oedema Sprague-Dawley rat assessed as reduction of paw oedema at 10 mg/kg, ip; set-up: scale not given: the % may be the effect or the level left; details: route intraperitoneal; summary of the method: as §1
Candida albicans [13] = test: Antimicrobial activity against Candida albicans IFO 0583 at 100 ug/disc after 48 hrs; details: IFO 0583, 48 h, read-out: IZ

MIC (Bacillus subtilis [7])	MIC (Escherichia coli [8])	MIC (Candida albicans [10])	MIC (Staphylococcus aureus [11])	SMILES	zone of inhibition at 200 µg/disc (Staphylococcus aureus [1])	zone of inhibition at 200 µg/disc (Bacillus subtilis [2])	zone of inhibition at 200 µg/disc (Escherichia coli [3])	zone of inhibition at 200 µg/disc (Pseudomonas aeruginosa)	zone of inhibition at 200 µg/disc (Candida albicans [4])	Activity (Rattus norvegicus [5])	Activity (Rattus norvegicus [6])	Activity (Rattus norvegicus [9])	Activity (Rattus norvegicus [12])	zone of inhibition at 100 µg/disc (Candida albicans [13])
1 µg/mL (≈ 3.04 µM)	4 µg/mL (≈ 12.1 µM)	–	–	O=C(NNC(=S)NC12CC3CC(CC(C3)C1)C2)c1ccccc1	< 10 mm	22 mm	16 mm	< 10 mm	< 10 mm	2.32%	1.8%	–	–	–
2 µg/mL (≈ 6.98 µM)	–	2 µg/mL (≈ 6.98 µM)	–	c1csc(-c2nnc(C34CC5CC(CC(C5)C3)C4)o2)c1	14 mm	18 mm	11 mm	12 mm	16 mm	35.95%	49.77%	63.72%	–	–
–	–	–	–	c1csc(-c2nnc(NC34CC5CC(CC(C5)C3)C4)s2)c1	< 10 mm	10 mm	< 10 mm	< 10 mm	< 10 mm	15.43%	28.62%	37.52%	–	–
–	–	4 µg/mL (≈ 10.3 µM)	–	O=C(NNC(=S)NC12CC3CC(CC(C3)C1)C2)C12CC3CC(CC(C3)C1)C2	< 10 mm	< 10 mm	< 10 mm	< 10 mm	16 mm	11.34%	13.08%	10.12%	–	–
–	–	–	2 µg/mL (≈ 5.78 µM)	Clc1ccc(-c2nnc(NC34CC5CC(CC(C5)C3)C4)s2)cc1	18 mm	16 mm	12 mm	< 10 mm	< 10 mm	21.63%	37.02%	37.11%	–	–
–	–	–	–	O=[N+]([O-])c1ccc(-c2nnc(C34CC5CC(CC(C5)C3)C4)o2)cc1	< 10 mm	< 10 mm	< 10 mm	< 10 mm	< 10 mm	9.92%	13.56%	12.08%	–	–
–	–	–	–	O=C(NNC(=S)NC12CC3CC(CC(C3)C1)C2)c1ccc(Br)cc1	< 10 mm	10 mm	< 10 mm	< 10 mm	< 10 mm	–	2.34%	–	–	–
4 µg/mL (≈ 11.9 µM)	–	–	–	O=C(NNC(=S)NC12CC3CC(CC(C3)C1)C2)c1cccs1	< 10 mm	18 mm	10 mm	< 10 mm	< 10 mm	0.96%	2.16%	–	–	–
–	–	–	–	O=[N+]([O-])c1cc(-c2nnc(C34CC5CC(CC(C5)C3)C4)o2)cc([N+](=O)[O-])c1	< 10 mm	< 10 mm	< 10 mm	< 10 mm	< 10 mm	4.16%	5.22%	3.66%	–	–
–	–	–	–	COc1ccc2c(c1)c(CC(=O)O)c(C)n2C(=O)c1ccc(Cl)cc1 [INDOMETHACIN]	–	–	–	–	–	–	–	–	60.4%	–
0.5 µg/mL (≈ 1.47 µM)	–	–	2 µg/mL (≈ 5.88 µM)	COc1ccc(-c2nnc(C34CC5CC(CC(C5)C3)C4)o2)cc1OC	18 mm	24 mm	12 mm	< 10 mm	< 10 mm	36.73%	53.61%	70.2%	–	–
–	–	–	–	Fc1ccc(-c2nnc(C34CC5CC(CC(C5)C3)C4)o2)cc1	< 10 mm	12 mm	< 10 mm	< 10 mm	< 10 mm	11.72%	29.15%	38.62%	–	–
–	–	–	–	c1ccc(-c2nnc(C34CC5CC(CC(C5)C3)C4)o2)cc1	< 10 mm	< 10 mm	< 10 mm	< 10 mm	< 10 mm	23.16%	31.28%	34.5%	–	–
–	–	–	–	Brc1ccc(-c2nnc(NC34CC5CC(CC(C5)C3)C4)s2)cc1	< 10 mm	< 10 mm	< 10 mm	< 10 mm	< 10 mm	12.51%	13.38%	14.16%	–	–
–	–	–	–	Fc1ccc(-c2nnc(NC34CC5CC(CC(C5)C3)C4)s2)cc1	14 mm	10 mm	10 mm	< 10 mm	< 10 mm	18.02%	35.55%	39.35%	–	–
2 µg/mL (≈ 5.61 µM)	1 µg/mL (≈ 2.81 µM)	–	2 µg/mL (≈ 5.61 µM)	O=[N+]([O-])c1ccc(-c2nnc(NC34CC5CC(CC(C5)C3)C4)s2)cc1	16 mm	18 mm	17 mm	12 mm	< 10 mm	9.11%	10.1%	10.74%	–	–
–	–	–	–	Brc1ccc(-c2nnc(C34CC5CC(CC(C5)C3)C4)o2)cc1	< 10 mm	14 mm	< 10 mm	< 10 mm	< 10 mm	11.6%	13.15%	13.01%	–	–
–	–	–	–	O=C(NNC(=S)NC12CC3CC(CC(C3)C1)C2)c1ccc(F)cc1	< 10 mm	13 mm	< 10 mm	< 10 mm	< 10 mm	–	–	–	–	–
–	–	–	–	C1C2CC3CC1CC(c1nnc(C45CC6CC(CC(C6)C4)C5)o1)(C2)C3	< 10 mm	< 10 mm	< 10 mm	< 10 mm	10 mm	44.27%	68.97%	71.52%	–	–
–	–	–	–	O=[N+]([O-])c1ccc(-c2nnc(C34CC5CC(CC(C5)C3)C4)o2)c(Cl)c1	< 10 mm	14 mm	10 mm	10 mm	< 10 mm	19.69%	21.65%	19.34%	–	–
–	–	–	–	Clc1ccc(-c2nnc(C34CC5CC(CC(C5)C3)C4)o2)cc1	< 10 mm	13 mm	10 mm	< 10 mm	< 10 mm	34.5%	44.66%	50.71%	–	–
–	–	2 µg/mL (≈ 5.41 µM)	–	C1C2CC3CC1CC(Nc1nnc(C45CC6CC(CC(C6)C4)C5)s1)(C2)C3	< 10 mm	< 10 mm	< 10 mm	–	18 mm	31.6%	39.65%	44.14%	–	–
0.5 µg/mL (≈ 1.34 µM)	2 µg/mL (≈ 5.34 µM)	–	1 µg/mL (≈ 2.67 µM)	O=C(NNC(=S)NC12CC3CC(CC(C3)C1)C2)c1ccc([N+](=O)[O-])cc1	20 mm	24 mm	19 mm	15 mm	< 10 mm	0.76%	–	–	–	–
–	–	–	–	c1ccc(-c2nnc(NC34CC5CC(CC(C5)C3)C4)s2)cc1	< 10 mm	< 10 mm	12 mm	< 10 mm	< 10 mm	19.69%	34.05%	33.53%	–	–
–	–	–	–	O=C(NNC(=S)NC12CC3CC(CC(C3)C1)C2)c1ccc(Cl)cc1	< 10 mm	13 mm	< 10 mm	< 10 mm	< 10 mm	9.11%	–	–	–	–

SMILES	MIC (Bacillus subtilis [7])	MIC (Escherichia coli [8])	MIC (Candida albicans [10])	MIC (Staphylococcus aureus [11])	zone of inhibition at 200 µg/disc (Staphylococcus aureus [1])	zone of inhibition at 200 µg/disc (Bacillus subtilis [2])	zone of inhibition at 200 µg/disc (Escherichia coli [3])	zone of inhibition at 200 µg/disc (Pseudomonas aeruginosa)	zone of inhibition at 200 µg/disc (Candida albicans [4])	Activity (Rattus norvegicus [5])	Activity (Rattus norvegicus [6])	Activity (Rattus norvegicus [9])	Activity (Rattus norvegicus [12])	zone of inhibition at 100 µg/disc (Candida albicans [13])
Clc1ccccc1C(c1ccccc1)(c1ccccc1)n1ccnc1 [CLOTRIMAZOLE]	–	–	2 µg/mL (≈ 5.8 µM)	–	–	–	–	–	–	–	–	–	–	21 mm
